ED50 and Ki data for 31 molecules are collected here from ChEMBL document CHEMBL1129649, “A novel series of (phenoxyalkyl)imidazoles as potent H3-receptor histamine antagonists” (J Med Chem, 1996).

Bounds are passed on as bounds.

One experiment relates to Mus musculus. Nature of the experiment: In vivo evaluation for effect on brain tele-methylhistamine levels in mice. Type of experiment: functional. The essentials: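 Male Swiss mice (18-22 g, groups of at least six) fasted 24 h, then dosed orally as salt suspended in 1% methylcellulose (doses as free base, starting at 10 mg/kg). Cerebral cortex taken 90 min later, homogenized in ice-cold 0.4 M perchloric acid; tele-methylhistamine measured by radioimmunoassay. ED50 calculated relative to maximal level produced by 10 mg/kg thioperamide.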

Another experiment has as its target Histamine H3 receptor (Rattus norvegicus, UniProt Q9QYN8). Nature of the experiment: Rat Histamine H3 receptor antagonism determined by [K+] - evoked depolarization-induced release of [3H]histamine from rat cerebral cortex synaptosomes. Type of experiment: functional, subcellular, Brain.

Chain of Histamine H3 receptor (Q9QYN8 whole entry): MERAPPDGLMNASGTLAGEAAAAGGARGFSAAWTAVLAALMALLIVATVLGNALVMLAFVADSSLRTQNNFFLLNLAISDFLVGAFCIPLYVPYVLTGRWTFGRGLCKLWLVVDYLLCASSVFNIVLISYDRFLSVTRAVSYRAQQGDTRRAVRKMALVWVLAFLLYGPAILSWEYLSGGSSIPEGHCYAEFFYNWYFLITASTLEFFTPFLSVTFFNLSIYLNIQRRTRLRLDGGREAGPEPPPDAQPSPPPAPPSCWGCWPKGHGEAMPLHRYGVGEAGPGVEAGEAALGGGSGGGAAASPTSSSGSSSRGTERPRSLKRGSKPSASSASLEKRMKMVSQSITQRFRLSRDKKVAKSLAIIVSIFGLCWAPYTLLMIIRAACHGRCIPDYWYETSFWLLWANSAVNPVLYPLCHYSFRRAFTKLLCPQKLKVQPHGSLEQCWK

As usually defined, the ED50 is the dose that gives a 50% effect, or the effect in half of the subjects. Lower therefore signals greater potency. Consider `O=[N+]([O-])c1ccc(SCCc2c[nH]cn2)nc1`, for which it took a dose of 2.6 mg/kg to reach the 50% effect level in the experiment on Mus musculus (ED50).

`N#Cc1ccc(OCCCc2c[nH]cn2)cc1`: in the experiment with Mus musculus, it took a dose of 0.54 mg/kg to reach the 50% effect level (ED50).

In turn, `N#Cc1ccc(OCCc2c[nH]cn2)cc1` had an ED50 in the experiment on Mus musculus of 1.2 mg/kg.

In general, Ki refers to a dissociation constant, usually derived from enzyme kinetics or from competition with a known ligand. Read a high Ki as a looser hold on the target. Regarding `Clc1ccc(OCCc2c[nH]cn2)cc1`, in the experiment with Mus musculus, it took a dose of 0.78 mg/kg to reach the 50% effect level (ED50). At Histamine H3 receptor, this molecule showed an inhibitory constant (Ki) of 21 nM.

In the experiment with Mus musculus, `CC(=O)c1ccc(OCCc2c[nH]cn2)cc1` displayed an ED50 of 3.2 mg/kg.

In turn, `Brc1ccc(OCCc2c[nH]cn2)cc1` gave an ED50 in the experiment on Mus musculus of 2.9 mg/kg. Moreover, the Ki on Histamine H3 receptor came out at 24 nM.

Consider `c1ccc2cc(OCCc3c[nH]cn3)ccc2c1`, for which it took a dose of 1.5 mg/kg to reach the 50% effect level in the experiment on Mus musculus (ED50).

For the molecule `COc1ccc(OCCc2cnc[nH]2)cc1`, the 50% effect level in the experiment on Mus musculus (ED50) was put at a dose of 2.9 mg/kg. For the same molecule, at Histamine H3 receptor, the Ki came to 38 nM.

Turning to `O=[N+]([O-])c1ccc(CSCc2c[nH]cn2)cc1`, the ED50 in the experiment on Mus musculus was over 10 mg/kg.

On to `O=[N+]([O-])c1ccc(SCCc2c[nH]cn2)cc1`, for which the ED50 with Mus musculus amounted to 2.7 mg/kg. Moreover, the affinity at Histamine H3 receptor, expressed as Ki, was 9 nM.

On to `O=C(c1ccccc1)c1ccc(OCCc2c[nH]cn2)cc1`, for which, in the experiment with Mus musculus, it took a dose of 2.6 mg/kg to reach the 50% effect level (ED50). At Histamine H3 receptor, this molecule had a Ki of 54 nM.

In the experiment with Mus musculus, `CCCc1ccc(OCCc2c[nH]cn2)cc1` yielded a median effective dose (ED50) of 1.6 mg/kg.

In the experiment on Mus musculus, `Cc1ccc(OCCc2c[nH]cn2)cc1` registered a median effective dose (ED50) of 2.3 mg/kg.

In turn, `N#Cc1ccccc1OCCc1c[nH]cn1` had a median effective dose (ED50) with Mus musculus of over 10 mg/kg.

For `COC(=O)c1ccc(OCCc2c[nH]cn2)cc1`, in the experiment on Mus musculus, the ED50 is over 3 mg/kg. The affinity on Histamine H3 receptor, expressed as Ki, was 5.1 nM.

The molecule `N#Cc1cccc(OCCc2c[nH]cn2)c1` had a 50% effective dose (ED50) in the experiment on Mus musculus of 2.9 mg/kg. The molecule also came in with an inhibition constant (Ki) at Histamine H3 receptor of 39 nM.

As for `O=[N+]([O-])c1cccc(OCCc2c[nH]cn2)c1`, the 50% effective dose (ED50) with Mus musculus was 0.9 mg/kg. Besides, the affinity at Histamine H3 receptor corresponds to a Ki of 12 nM.

`FC(F)(F)c1ccc(OCCc2cnc[nH]2)cc1`: the ED50 with Mus musculus is over 10 mg/kg. This molecule also showed a Ki at Histamine H3 receptor of 68 nM.

In the experiment on Mus musculus, `FC(F)(F)c1ccc(OCCCc2c[nH]cn2)cc1` returned an ED50 of 0.6 mg/kg.

In the experiment on Mus musculus, `Clc1cc(Cl)cc(OCCc2c[nH]cn2)c1` had an ED50 of over 10 mg/kg. In addition, the inhibitory constant (Ki) on Histamine H3 receptor was over 500 nM.

Regarding `c1ccc2c(OCCc3c[nH]cn3)cccc2c1`, it took a dose of 3.4 mg/kg to reach the 50% effect level in the experiment with Mus musculus (ED50). The molecule also returned an inhibitory constant (Ki) at Histamine H3 receptor of 137 nM.

For the molecule `Fc1c(F)c(F)c(OCCc2c[nH]cn2)c(F)c1F`, the median effective dose (ED50) with Mus musculus came to 10 mg/kg. Besides, the inhibitory constant (Ki) at Histamine H3 receptor is over 500 nM.

Take `Fc1ccc(OCCCc2cnc[nH]2)cc1`: it took a dose of 4.9 mg/kg to reach the 50% effect level in the experiment with Mus musculus (ED50). For the same molecule, the inhibition constant Ki at Histamine H3 receptor was determined as 11 nM.

In turn, `O=C(c1ccc(OCCc2cnc[nH]2)cc1)N1CCCCC1` displayed a median effective dose (ED50) in the experiment on Mus musculus of over 10 mg/kg. Moreover, affinity at Histamine H3 receptor was put at a Ki of 338 nM.

In turn, `CCC(=O)c1ccc(OCCc2cnc[nH]2)cc1` had an ED50 in the experiment on Mus musculus of 0.95 mg/kg. On Histamine H3 receptor, this molecule had a Ki of 3.7 nM.

For `CCc1ccc(OCCc2cnc[nH]2)cc1`, in the experiment with Mus musculus, the ED50 is over 10 mg/kg. On Histamine H3 receptor, this molecule had a Ki of 80 nM.

For `O=[N+]([O-])c1ccc(OCCc2c[nH]cn2)cc1`, in the experiment with Mus musculus, it took a dose of 0.66 mg/kg to reach the 50% effect level (ED50).

`O=[N+]([O-])c1ccc(NCCc2c[nH]cn2)nc1` yielded an inhibition constant (Ki) at Histamine H3 receptor of 29 nM.

Turning to `CCOC(=O)c1ccc(OCCc2c[nH]cn2)cc1`, the ED50 in the experiment on Mus musculus was over 10 mg/kg. On Histamine H3 receptor, this molecule yielded a Ki of 6 nM.

Molecule `O=[N+]([O-])c1ccc(NCCc2c[nH]cn2)cc1` showed a median effective dose (ED50) in the experiment with Mus musculus of 10.7 mg/kg.

In the experiment on Mus musculus, `S=C(NC1CCCCC1)N1CCC(c2cnc[nH]2)CC1` [THIOPERAMIDE] yielded an ED50 of 1 mg/kg. Against the preceding molecule, the ED50 is about 11-fold lower.
